# Assay outcomes (PubChem BioAssay)
# A selection: hits, their analogues and other compounds. The true share with any hit is near 2.5%.
# PRMT1 FP inh: blocks human protein arginine methyltransferase 1; Q99873; recombinant PRMT1, activity-based probe fluorescence polarization; inhibition, % at 2.79 µM; 370,000 compounds, 1.3% hits;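 active means inhibition above about 21% made by adding two undisclosed values, limit read from the data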
# Target sequence (Q99873 whole entry, looked up): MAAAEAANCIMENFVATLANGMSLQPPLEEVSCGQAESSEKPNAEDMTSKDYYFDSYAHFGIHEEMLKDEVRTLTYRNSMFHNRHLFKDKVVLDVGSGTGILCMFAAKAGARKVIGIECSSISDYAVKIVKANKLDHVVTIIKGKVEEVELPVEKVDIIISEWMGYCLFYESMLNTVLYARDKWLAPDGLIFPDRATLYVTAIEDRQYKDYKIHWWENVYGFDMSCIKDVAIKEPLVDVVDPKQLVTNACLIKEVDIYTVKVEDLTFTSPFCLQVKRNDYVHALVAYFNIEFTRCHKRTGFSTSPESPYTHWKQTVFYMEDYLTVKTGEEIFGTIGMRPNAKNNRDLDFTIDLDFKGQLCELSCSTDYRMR
# GSTO1 counter: counter-screen for RBBP9 inhibitors: inhibitors of human GSTO1 | inhibition, % at 5.96 µM | P78417 | 300,000 compounds, 1.1% hits | recombinant GSTO1, activity-based probe fluorescence polarization | AID 1974;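 active means inhibition above the campaign mean inhibition plus 3 SD, cut at about 35% in these data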;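 further: 0% = GSTO1-1 with DMSO and 100% = wells lacking GSTO1-1 enzyme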
# Target sequence (P78417 whole entry, looked up): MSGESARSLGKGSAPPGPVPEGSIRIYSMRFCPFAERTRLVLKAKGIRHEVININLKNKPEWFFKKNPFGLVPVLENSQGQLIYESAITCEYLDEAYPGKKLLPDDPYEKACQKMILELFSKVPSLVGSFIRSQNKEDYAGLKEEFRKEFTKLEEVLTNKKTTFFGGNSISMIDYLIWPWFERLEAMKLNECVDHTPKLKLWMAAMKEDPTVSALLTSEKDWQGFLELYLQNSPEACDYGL
# TDP2 inh: blocks human TDP2 phosphodiesterase activity; inhibition, % at 12.8 µM; AID 720702; recombinant TDP2, T5PNP hydrolysis, p-nitrophenol absorbance 415 nm; 370,000 compounds, 0.34% hits;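 active means inhibition above the mean of all tested compounds plus 3 SD, set per campaign, cut at about 25% in these data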;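 further: 0% = DMSO with enzyme and 100% = buffer with substrate but no TDP2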
#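 Material: recombinant human TDP2; quantity: TDP2 enzyme at 120 nM final; medium: Tris-HCl pH 7.5 with MgCl2; compound: single concentration, 12.8 µM nominal, with 1% DMSO; incubation: 2 h enzyme incubation at 37 °C; signal: epi absorbance; measure: percent inhibition; benchmarks: high control without enzyme, low control DMSO plus TDP2; repeats: singlicate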
# PAD4 FP inh: inhibitors of human PAD4 | Q9UM07 | recombinant PAD4, RCA probe fluorescence polarization | inhibition, % at 6.36 µM | 330,000 compounds, 0.41% hits;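 active means percent inhibition above a cutoff equal to the mean of all tested compounds plus 3 SD, cut at about 15% in these data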;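 further: 0% = PAD4 with RCA probe and DMSO and 100% = probe without PAD4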
# eLon inh: inhibitors of E. coli Lon protease; 360,000 compounds, 0.42% hits; AID 602123; inhibition, % at 7.94 µM; P0A9M0; purified E. coli Lon protease, fluorescence polarization; in the data active means inhibition above about 13%, passing the limit was not always enough;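 further: 0% = enzyme with probe and DMSO and 100% = no enzyme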
# GSTO1 inh conf: GSTO1 (human) inhibition, confirmation; 2,400 compounds, 54% hits; shares compounds with GSTO1 counter; AID 2176; recombinant GSTO1, probe fluorescence polarization; inhibition, % at 5.96 µM;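 active means inhibition above the primary screen's cutoff, its mean inhibition plus 3 SD, cut at about 35% in these data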;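 further: loss of polarization as inhibitors block binding of rhodamine sulfonate ester activity probe; 0% = GSTO1 with DMSO and 100% = wells lacking GSTO1 enzyme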
# PAD4 confirm: PAD4 (human) inhibition, confirmed; shares compounds with PAD4 FP inh; recombinant PAD4, RCA probe fluorescence polarization; inhibition, % at 6.36 µM; 1,200 compounds, 28% hits;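 active means mean inhibition across replicates above the hit cutoff set by the earlier primary screen, cut at about 15% in these data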;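 further: inhibitors block active-site labeling by the probe so polarization falls; 0% = PAD4 with probe and DMSO and 100% = probe without PAD4 enzyme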
# E coli Lon conf: confirmation of E. coli Lon protease inhibitors; shares compounds with eLon inh; purified E. coli Lon, fluorescence polarization; inhibition, % at 7.94 µM; 1,400 compounds, 31% hits; AID 602230; in the data active means inhibition above about 16%;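 further: 0% = enzyme with probe and DMSO and 100% = no enzyme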
# TDP2 inh conf: confirmation of human TDP2 inhibitors; shares compounds with TDP2 inh; recombinant human TDP2, absorbance read-out; inhibition, % at 12.8 µM; 1,100 compounds, 22% hits; AID 743263; in the data active means inhibition above about 25%;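 further: 0% = vehicle with enzyme and 100% = no enzyme buffer only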
# Numbers without * were called inactive; nt = no result given.
SMILES,PRMT1 FP inh,GSTO1 counter,TDP2 inh,PAD4 FP inh,eLon inh,PAD4 confirm,others
Cc1ccc(C)c(S(=O)(=O)Nc2ccc(O)c3ccccc23)c1,6,53*,42*,-5,1,nt,GSTO1 inh conf=0;TDP2 inh conf=15
C=CCN1C(=O)[C@H](CC(=O)N2CCN(C(=O)c3ccco3)CC2)[C@@]2(C(=O)OCC)CCCC=C12,-1,nt,-10,nt,nt,nt,
CCC[C@H](/C=C/C(=O)OC(C)(C)C)Sc1ccc(OC)cc1,4,nt,3,nt,nt,nt,
O=C(N=Nc1c(O)[nH]c2ccc([N+](=O)[O-])cc12)c1ccccc1[N+](=O)[O-],0,43*,35*,-17,6,nt,GSTO1 inh conf=46*;TDP2 inh conf=23
CCOC(=O)C1CCN(CC(O)COCc2ccc(Cl)cc2)CC1 (stereo unspecified),-1,-1,7,-2,-1,nt,
O=S(=O)(c1ccc(Cl)cc1)N1CCCCCC1,-5,4,-9,0,3,nt,
COc1cc(/C=C2/C(=O)N(c3ccc([N+](=O)[O-])cc3)N=C2N2CCOCC2)ccc1O,6,89*,67*,70*,-4,2,GSTO1 inh conf=10;TDP2 inh conf=32*
CCOc1cc(/C=C2/C(=O)N(c3ccccc3)N=C2C)ccc1OC(=O)c1ccco1,5,65*,77*,47*,-6,-8,GSTO1 inh conf=9;TDP2 inh conf=29*
Cc1[nH][nH]c(=O)c1C(c1c(C)[nH][nH]c1=O)c1cn(Cc2ccc(Cl)c(Cl)c2)c2ccccc12,6,66*,44*,33*,5,-6,GSTO1 inh conf=56*;TDP2 inh conf=27*
CC1OC(Nc2cccc3ccccc23)C(O)C(O)C1O (stereo unspecified),29*,49*,34*,-17,-28,nt,GSTO1 inh conf=8;TDP2 inh conf=14
CCOc1ccc(N)c(SSc2cc(OCC)ccc2N)c1,86*,23,-1,26*,-1,31*,
Cc1cccc(C(=O)NC2C(=O)NNC2c2ccc(Cl)cc2)c1 (stereo unspecified),-3,44*,30*,-2,-4,nt,GSTO1 inh conf=5;TDP2 inh conf=10
Cc1ccc(NS(=O)(=O)c2cccc(C(=O)N3CCN(c4ncccn4)CC3)c2)cc1,-1,nt,4,36*,-11,3,
CCCOc1ccc(N)cc1N,16,78*,29*,49*,-16,nt,GSTO1 inh conf=-14;TDP2 inh conf=22
O=C1OC(Nc2cc(Br)cc3cccnc23)c2ccccc21 (stereo unspecified),31*,86*,79*,61*,42*,-6,E coli Lon conf=-4
CSc1ccc(C2Nc3cccc4cccc(c34)N2)cc1,8,12,15,-5,0,nt,
CCCSc1cc(NCCOC(C)=O)c([N+](=O)[O-])c2nonc12,3,8,-1,-6,-5,nt,
Cc1ccnc(NS(=O)(=O)c2ccc(NC(=O)c3snnc3C)cc2)n1,-1,0,-5,-7,-8,nt,
COc1cc(OC)c(C(=O)Nc2cccc3ccccc23)cc1OC,-2,-6,1,1,-6,nt,
Cc1cc2c(cc1C)C(=O)C(Br)=C(N)C2=O,-5,nt,9,nt,2,nt,
CCOC(=O)c1c(-c2ccc(F)cc2)csc1NC(=O)C1CC=CCC1C(=O)O (stereo unspecified),7,3,-15,-2,-5,nt,
CCC(NC(=O)Nc1ccc(O)cc1)(C(F)(F)F)C(F)(F)F,17,57*,27*,46*,16*,13,GSTO1 inh conf=4;E coli Lon conf=11;TDP2 inh conf=5
COc1ccc(C2C(C#N)=C(N)Oc3c2c(-c2ccccc2)nn3-c2ccccc2)c(OC)c1OC (stereo unspecified),3,47*,68*,25*,-2,3,GSTO1 inh conf=16;TDP2 inh conf=7
CCOC(=O)c1c(S(=O)(=O)N2c3ccccc3CC2C)c(C)n(C)c1C (stereo unspecified),3,-4,-9,-4,-10,nt,
CCOc1nc(Nc2ccc(OC)cc2OC)nc(OCC)n1,3,-4,-5,190*,-3,10,
SMILES,PRMT1 FP inh,GSTO1 counter,TDP2 inh,PAD4 FP inh,eLon inh,PAD4 confirm,others
Cc1ccc(C)c(N2C(=N)S/C(=C\c3ccc(-c4ccccc4C(=O)O)o3)C2=O)c1,7,-43,-8,-14,-28,nt,
COC(=O)c1cccc(-c2ccc(C(c3c(C)[nH][nH]c3=O)c3c(C)[nH][nH]c3=O)o2)c1,29*,59*,57*,8,-7,nt,GSTO1 inh conf=54*;TDP2 inh conf=32*
COc1cccc(CNc2ccc(S(N)(=O)=O)cc2)c1OCc1ccccc1F,-1,-3,4,-3,5,nt,
CCCCn1[nH]c(-c2ccccc2)cc1=O,0,57*,47*,45*,5,-5,TDP2 inh conf=10
CN(C)CCN(C(=O)c1ccc2c(c1)OCCO2)c1nc2ccc(Cl)cc2s1,2,-5,9,0,5,nt,
COc1ccc(C(c2c(C)[nH]n(-c3ccccc3)c2=O)c2c(C)[nH]n(-c3ccccc3)c2=O)cc1OC,3,69*,88*,69*,13,0,GSTO1 inh conf=22;TDP2 inh conf=39*
O=C(O)c1ccccc1Nc1cccc(OCc2ccc3ccccc3n2)c1,2,7,-12,3,0,nt,
CCC(=O)N(CC)C1=C(O)c2ccccc2C(=O)C1=O,53*,38*,29*,3,-10,nt,GSTO1 inh conf=32;TDP2 inh conf=19
Cc1ccccc1N1CCN(c2ccccc2NC(=O)/C=C\C(=O)O)CC1,-2,nt,7,nt,-4,nt,
Cc1oc(=O)c(NC(=O)c2ccccc2)cc1C(N)=O,2,0,2,-1,1,nt,
CCn1c(CSc2nccn2C)nc2cc(C(=O)O)ccc21,nt,21,nt,35*,32*,43*,E coli Lon conf=-7
CCOc1ccc(/C=N/NC(=O)c2cc(-c3ccco3)nc3ccccc23)cc1,2,2,4,-6,-5,nt,
Nn1cnnc1N/N=C/c1ccc(Cl)c([N+](=O)[O-])c1,1,39*,75*,56*,8,-1,GSTO1 inh conf=6;TDP2 inh conf=37*
Cc1ccc(C(=O)NC(=O)CSc2nncn2C)cc1,2,2,-7,1,7,nt,
COc1ccc(-c2cc(=O)[nH][nH]2)cc1OC,14,66*,87*,65*,-9,-7,GSTO1 inh conf=3;TDP2 inh conf=17
COc1ccc(/C=N/n2c(-c3cccs3)n[nH]c2=S)cc1,11,-15,-3,4,-7,nt,
COc1ccc(NC(=O)CCNC(=O)Cn2cnc3sc4c(c3c2=O)CCCC4)c(OC)c1,1,9,0,-2,4,nt,
O=C1C(c2ccccc2)CN1Cc1ccccc1 (stereo unspecified),0,nt,-6,nt,-10,nt,
